Active and inactive are the calls of the source.
Columns and labels:
[1] = molecular target: Bromodomain-containing protein 4 (Homo sapiens) (UniProt O60885); conditions: HT-29, dose 500-1000 nM, time 24.0 hrs
[2] = tested on: SW480; experiment: Inhibition of colony formation in human SW480 cells at 500 to 1000 nM by crystal violet staining analysis; type: functional, cell-based; conditions: dose 500-1000 nM
Outline: (§1)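 Exponentially growing cells (1-2x10^3) plated in six-well plates; after 48 h treated with indicated concentrations for 3–5 days, then methanol-fixed and crystal violet stained. Cell lines maintained at 37 °C, 5% CO2 in serum-supplemented medium, STR-validated, mycoplasma-tested, <15 passages.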

[3] = tested on: HT-29; experiment: Inhibition of colony formation in human HT-29 cells at 500 to 1000 nM by crystal violet staining analysis; type: functional, cell-based; conditions: dose 500-1000 nM
Outline: as §1

[4] = tested on: COLO 320; experiment: Inhibition of colony formation in human COLO 320 cells at 500 to 1000 nM by crystal violet staining analysis; type: functional, cell-based; conditions: dose 500-1000 nM
Outline: as §1

[5] = molecular target: Bromodomain-containing protein 4 (Homo sapiens) (UniProt O60885); conditions: LS174T, dose 500-1000 nM, time 24.0 hrs
[6] = molecular target: Bromodomain-containing protein 4 (Homo sapiens) (UniProt O60885); conditions: LS174T, dose 500-1000 nM, time 24.0 hrs; remark: listed apart in the source
[7] = tested on: HCT-116; experiment: Inhibition of colony formation in human HCT116 p53+/+ cells at 500 to 1000 nM by crystal violet staining analysis; type: functional, cell-based; conditions: dose 500-1000 nM
Outline: as §1

[8] = molecular target: Bromodomain-containing protein 4 (Homo sapiens) (UniProt O60885); conditions: HCT-116, dose 500-1000 nM, time 24.0 hrs
[9] = molecular target: Bromodomain-containing protein 4 (Homo sapiens) (UniProt O60885); conditions: LS174T, dose 500-1000 nM, time 24.0 hrs; remark: listed apart in the source
[10] = tested on: LS174T; experiment: Inhibition of colony formation in human LS174T cells at 500 to 1000 nM by crystal violet staining analysis; type: functional, cell-based; conditions: dose 500-1000 nM
Outline: as §1

[11] = tested on: DLD-1; experiment: Inhibition of colony formation in human DLD-1 cells at 500 to 1000 nM by crystal violet staining analysis; type: functional, cell-based; conditions: dose 500-1000 nM
Outline: as §1

[12] = molecular target: Bromodomain-containing protein 4 (Homo sapiens) (UniProt O60885); conditions: DLD-1, dose 500-1000 nM, time 24.0 hrs
[13] = molecular target: Bromodomain-containing protein 4 (Homo sapiens) (UniProt O60885); conditions: HCT-116, dose 500-1000 nM, time 24.0 hrs; remark: listed apart in the source
[14] = tested on: HCT-116; experiment: Inhibition of colony formation in human HCT116 p53-/- cells at 500 to 1000 nM by crystal violet staining analysis; type: functional, cell-based; conditions: dose 500-1000 nM
Outline: as §1

[15] = molecular target: Bromodomain-containing protein 4 (Homo sapiens) (UniProt O60885); conditions: SW480, dose 500-1000 nM, time 24.0 hrs
[16] = molecular target: Bromodomain-containing protein 4 (Homo sapiens) (UniProt O60885); conditions: COLO 320, dose 500-1000 nM, time 24.0 hrs

Measured: inhibition

Cc1sc2c(c1C)C(c1ccc(Cl)cc1)=N[C@@H](CC(=O)OC(C)(C)C)c1nnc(C)n1-2
active: all assays above
